This is a sample that favours compounds with a hit; in the whole collection about 1.6% have one here.
C8 TRAIL sens: viability loss with TRAIL in NB7+C8 cells, primary screen, TRAIL sensitizer project, cell-based, ATPlite luminescence. hit rate 1% among 360,000. inhibition (viability loss, TRAIL sensitization), % at 10 µM. AID 624354, 2012;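 active = compounds causing at least 50% loss of cell viability in the single-dose screen, relative to plate controls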
FLuc inh counter: firefly luciferase enzyme inhibitors, primary screen, artefact control for luciferase-based inhibitor screens, biochemical, luminescence, ATPLite | inhibition, % at 10 µM | AID 1006, 2008 | hit rate 1.5% among 200,000 | 10 min | Luciferin 4-monooxygenase (Photinus pyralis), P08659;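 active = inhibition above about 50% when tested at 10 µM, limit read from the data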
Target sequence (P08659 whole entry, looked up): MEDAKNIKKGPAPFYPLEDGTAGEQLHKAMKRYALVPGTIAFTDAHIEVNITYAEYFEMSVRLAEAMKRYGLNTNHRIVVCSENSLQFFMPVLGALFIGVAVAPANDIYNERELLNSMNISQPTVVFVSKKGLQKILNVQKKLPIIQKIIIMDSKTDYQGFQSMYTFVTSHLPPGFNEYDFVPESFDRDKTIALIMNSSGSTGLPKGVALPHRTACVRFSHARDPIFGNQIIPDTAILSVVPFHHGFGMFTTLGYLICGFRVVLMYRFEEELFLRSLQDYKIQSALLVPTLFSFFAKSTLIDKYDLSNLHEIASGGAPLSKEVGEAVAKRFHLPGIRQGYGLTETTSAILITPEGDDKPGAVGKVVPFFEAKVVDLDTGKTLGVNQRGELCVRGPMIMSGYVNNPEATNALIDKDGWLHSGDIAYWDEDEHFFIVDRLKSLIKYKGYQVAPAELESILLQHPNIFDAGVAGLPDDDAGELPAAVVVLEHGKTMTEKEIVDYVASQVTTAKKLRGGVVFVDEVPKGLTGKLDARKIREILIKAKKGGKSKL
FLuc stim CS: FLuc activators, initial screening, artefact control for FLuc-dependent activation tests, biochemical, ATPlite luminescence. activation factor at 10 µM. 200,000 tested, under 10 active. ATPlite luciferase biochemical, 10 min; 0 = ATP-free wells, 1 = DMSO control;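 active = luciferase activation factor, scaled between plate controls, of at least 2 with compound at 10 µM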
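Assay system: Luciferase/luciferin reagent mix; Medium: PBS as buffer for the ATP substrate; Dosing: test compounds dosed from 2 mM stocks in 100% DMSO; Times: 10 min, room temperature; Signal: luminescence from luciferase reaction; Read-out: luciferase activation; Controls: No-ATP low control, compound-free enzyme-plus-ATP high control.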
PPC-1+TRAIL kill: compounds killing PPC-1 cancer cells with TRAIL present, primary screen, TRAIL potentiator project, ATPLite luminescence, uHTS; PPC-1 cells + TRAIL, ATPLite viability luminescence; cell killing (% activity), % at 4 µM or 5 µM; hit rate 0.41% among 220,000;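 active = cell killing above 50% in the first pass at 4 µM, then a duplicate retest at 5 µM averaging 50% or more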;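 also: plate controls were cells with TRAIL plus DMSO for no effect and medium-only wells lacking cells for full effect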
* marks the source's active call; other numbers are inactive results; · = not tested or not shown.

SMILES | C8 TRAIL sens | FLuc inh counter | FLuc stim CS | PPC-1+TRAIL kill
CCOc1ccc(/C=C2/SC(=S)N(n3c(C)ccc3C)C2=O)cc1 | 50* | 24 | 0.8 | 4
COc1ccc(C(=O)OC(C)C(=O)NC(C)CCc2ccccc2)cc1OC (configuration not stated) | -1 | · | · | ·
CCOCCCNC(=O)c1cc2c(=O)n3cccc(C)c3nc2s1 | -15 | · | · | ·
Cc1ccc2oc(-c3ccccc3)nc2c1 | 12 | 76* | 0.2 | 9
COCCCN=C1NN=C(c2cc(C)n(-c3ccccc3F)c2C)CS1 | 53* | 84* | 0.2 | 41
Cc1c(P(=S)(c2ccccc2)c2ccccc2)[n+]2ccccc2n1C/C=C/c1ccccc1 | 78* | · | · | ·
C[C@@H]1CN(C2CCN(Cc3nc(C(c4ccccc4)c4ccccc4)no3)CC2)C[C@H](C)O1 | 3 | -2 | 1 | ·
C(=N\Nc1ccccn1)/c1ccc(N2CCOCC2)cc1 | 18 | 74* | 0.3 | 10
N#Cc1ccc(S(=O)(=O)N2CCC(C(=O)Nc3cccc(C(=O)NC4CC4)c3)CC2)cc1 | 5 | · | · | ·
Cc1cc(Cl)n2c(nc3cc(F)c(F)cc32)c1C#N | 74* | -4 | 1 | 26
COc1cc(NC(=O)COc2ccc(-n3ccnc3)cc2)cc(OC)c1 | 0 | -2 | 1 | 21
COC(CNC(=O)C1CCN(S(=O)(=O)c2cccc3nsnc23)CC1)OC | -8 | · | · | ·
CC1(C)C=Cc2c(c3c(c4c(=O)c(-c5ccc(O)cc5)coc24)OC(C)(C)CC3)O1 | 6 | -8 | 1.1 | 5
CCOc1ccc(C(=O)O/N=C(\N)c2ccccn2)cc1 | 93* | · | · | ·
CCCCCCCN(C(=O)CCl)c1cccc(C)c1 | 95* | -5 | 1 | 16
N#Cc1c(NC(=O)c2ccccc2)sc2c1CCC2 | 24 | 22 | 0.8 | 17
Cc1nn(-c2ccccc2)c(Cl)c1/C=N/NC(=O)c1ccn[nH]1 | 75* | · | · | ·
COc1ccc(C(=O)O/N=C(\N)c2ccccn2)c(OC)c1 | 62* | · | · | 45
COc1ccc2c(c1OC)C(=O)N(c1cccc(C)c1)C2 | 65* | 84* | 0.2 | 15
CC(=O)Nc1ccc2c(c1)nc1n2CCSC1 | -34 | -6 | 1.1 | 11
Nc1ncnc2c(C3OC(CO)C(O)C3O)c[nH]c12 (configuration not stated) | 88* | · | · | ·
Cc1ccsc1C=C1C(=O)c2ccccc2C1=O | -18 | 73* | 0.3 | 8
COC(=O)C1=C(C)N(Cc2ccccc2)C(=NCC(C)C)N[C@H]1c1cccc(F)c1 | 15 | · | · | ·
COc1cccc(/C=N/NC(=O)C(C)n2nc(C)c([N+](=O)[O-])c2C)c1O (configuration not stated) | 55* | 24 | 0.8 | 4
O=C1C(=Cc2ccccn2)CCc2ccccc21 | -1 | · | · | ·
SMILES | C8 TRAIL sens | FLuc inh counter | FLuc stim CS | PPC-1+TRAIL kill
Cc1ccc2occ(/C=N/NC(=O)c3ccc(Cl)cc3)c(=O)c2c1 | -2 | · | · | ·
CC(=O)c1sc(NC(=O)c2cccc(C)c2)nc1C | 25 | 51* | 0.5 | 18
Cc1cccc(CS(=O)(=O)c2ncc(Cl)c(C(=O)Nc3c(C)cccc3C)n2)c1 | 29 | · | · | ·
Cc1cc(=O)[nH]c(SCC(=O)N2CCN(C(=O)c3ccco3)CC2)n1 | -16 | · | · | ·
Cc1nc(Nc2nc3ccccc3o2)nc(C)c1C | 26 | 51* | 0.5 | 20
CC1(C)CC(=O)c2sc(NC(=O)c3ccc4ncsc4c3)nc2C1 | 25 | 55* | 0.5 | 16
CCOC(=O)c1cc(NC(=O)NC2CCCCC2)c(C)nc1C | 3 | · | · | ·
CCOc1cccc(C(=O)Nc2ccc3c(c2)OCCO3)c1 | 59* | · | · | ·
COc1cc(C(=O)N2CCCc3ccccc32)cc(OC)c1OC | 5 | -3 | 1 | 25
CC(=N/O)/C(C)=N\NC(=O)c1ccccn1 | 43 | 51* | 0.5 | 29
NC(=O)N/N=C/c1cn(-c2ccccc2)nc1-c1cccs1 | 39 | 70* | 0.3 | 44
c1cn2cc(-c3ccc4c(c3)OCO4)nc2s1 | 44 | 78* | 0.2 | 46
COc1ccc(-c2cc(C(=O)NC3=NCCS3)c3ccccc3n2)cc1OC | 7 | 20 | 0.8 | 12
CCN(c1ccc(C)c(C)c1)S(=O)(=O)c1c(C)[nH]c(=O)[nH]c1=O | 3 | -3 | 1 | 20
COc1cccc(/C=C/C(=O)c2ccc[nH]2)c1 | 9 | 52* | 0.5 | 35
COc1ccc(C(=O)Nc2cc(OC)cc(OC)c2)cc1 | 30 | 66* | 0.3 | 30
O=C(CSc1ncccc1-c1nc2ccccc2[nH]1)NCc1ccco1 | 3 | 6 | 0.9 | 2
CCOC(=O)c1ccc(N/C=C/C(=O)c2ccco2)cc1 | 51* | 62* | 0.4 | 26
COc1ccccc1N1CCN(C(=O)c2cc(C3CC3)on2)CC1 | -18 | -2 | 1 | 24
O=C(C[C@H]1CC[C@H]2[C@@H](COC[C@H](O)CN2Cc2ccccc2)O1)NCCCN1CCOCC1 | -19 | · | · | ·
O=C(C[C@H]1C/C=C\C[C@H](NC(=O)OCC2c3ccccc3-c3ccccc32)C(=O)OC[C@H](Cc2ccccc2)NC1=O)N[C@H](CO)Cc1ccccc1 | 64* | · | · | ·
c1ccc(CSc2ccc(-c3cccs3)nn2)nc1 | 13 | 34 | 0.7 | 22
O=C(Nc1nccs1)c1cc2sccc2n1Cc1ccc(Cl)cc1 | -5 | -7 | 1.1 | -8
O=C(Nc1ccc2c(c1)Cc1ccccc1-2)c1cc2ccccc2o1 | -3 | · | · | ·
CCOc1ccc(/C=N/Nc2ccccn2)cc1 | 59* | 82* | 0.2 | 45
SMILES | C8 TRAIL sens | FLuc inh counter | FLuc stim CS | PPC-1+TRAIL kill
CNC(=O)COC(=O)c1ccc(-c2nc3ccccc3s2)s1 | 11 | 81* | 0.2 | 66*
O=C(COC(=O)CCC(=O)c1ccc(F)cc1)NCc1ccc(Cl)cc1 | -3 | · | · | ·
Oc1c(C=Nc2cccc3cccnc23)sc2ccccc12 | · | 82* | 0.2 | 3
O=C(Nc1sc2c(c1C(=O)O)CCCCC2)c1ccccc1F | 20 | 61* | 0.4 | 42
O=C(Nc1cccc(F)c1)c1c(F)c(F)c(F)c(F)c1F | -1 | -2 | 1 | 29
Cc1ccc(-c2cc3nc(-c4ccccc4)cc(N)n3n2)cc1 | -1 | 13 | 0.9 | 13
Cc1ccc(C)c(N=Nc2nc3ccccc3n2C)c1 | 48 | 75* | 0.2 | 29
C/C(=N\Nc1ncnc2sc(C)c(C)c12)c1ccccn1 | 8 | · | · | ·
CCNC(=S)NNC(=O)c1cc(-c2cccnc2)nc2ccccc12 | 2 | 44 | 0.6 | 3
O=C1C(Nc2ccccc2)=C/C(=N/S(=O)(=O)c2cccs2)c2ccccc21 | 97* | 13 | 0.9 | 22
COCc1c(C(=O)Nc2nc(C)cs2)oc2ccccc12 | -9 | 5 | 0.9 | 0
Cc1ccc(-c2cc(-c3ccccc3)nc(N/N=C/c3cccnc3)n2)cc1 | 17 | · | · | ·
COc1ccc(/C=N\NC(=O)C2=NNC(=O)C2C)cc1 (configuration not stated) | 39 | 69* | 0.3 | 29

Source: PubChem (Sanford-Burnham Center for Chemical Genomics)
